Data: ChEMBL document CHEMBL4411332, “Deciphering the Role of Intramolecular Networking in Cholic Acid-Peptide Conjugates on the Lipopolysaccharide Surface in Combating Gram-Negative Bacterial Infections” (J Med Chem, 2019)
Values after ≈ are worked out from the molar mass of the structure shown. Values belong to the molecule of their own block, whether it stands above or below them. Active and inactive are the calls of the source. No cut-off for these calls is given here.

What was measured:
Escherichia coli [1] = assay: Antibacterial activity against Escherichia coli by broth dilution assay; assay type: functional
Procedure, shortened: (§1)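 MIC99 by broth-dilution assay; antibacterial and culture details are in the Supporting Information.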

Klebsiella pneumoniae = assay: Antibacterial activity against Klebsiella pneumoniae by broth dilution assay; assay type: functional; procedure, shortened: as §1
Acinetobacter baumannii = assay: Antibacterial activity against Acinetobacter baumannii by broth dilution assay; assay type: functional; procedure, shortened: as §1
Erythrocyte = assay: Hemolytic activity against human RBC incubated for 1 hr; assay type: ADME, cell-based
A549 = assay: Cytotoxicity against human A549 cells incubated for 48 hrs by MTT assay; assay type: cell-based; conditions: a549, 48 h
Escherichia coli [2] = assay: Antimicrobial activity against compound-pre-treated Escherichia coli by broth dilution assay based drug resistance development assay; assay type: functional, organism-based
Procedure, shortened: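 E. coli pre-treated with compound, then MIC₉₉ redetermined by broth-dilution assay in four replicates; reported as fold change in MIC₉₉ relative to starting value to assess resistance development.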

[3] = Binding affinity to DPH-doped model gram negative bacterial membrane (LPS/DPPE/DMPG lipids) assessed as increase in membrane fluidity by fluorescence anisotrophy
Procedure, shortened: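 Vesicles of LPS, DPPE and DMPG doped with DPH were incubated with compound, and the change in DPH fluorescence anisotropy was recorded. Mean ± SD of three replicates, unpaired two-tailed t-test.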

[4] = Solubility in water; assay type: physicochemical; conditions: buffer

SMILES: C[C@H](CCC(=O)OCc1ccccc1)[C@H]1CC[C@H]2[C@@H]3[C@H](OC(=O)CNC(=O)[C@@H](N)Cc4ccc(O)cc4)C[C@@H]4C[C@H](OC(=O)CNC(=O)[C@@H](N)Cc5ccc(O)cc5)CC[C@]4(C)[C@H]3C[C@H](OC(=O)CNC(=O)[C@@H](N)Cc3ccc(O)cc3)[C@]12C
MIC99 (Escherichia coli [1]): inactive

SMILES: CC[C@H](C)[C@H](N)C(=O)NCC(=O)O[C@@H]1CC[C@@]2(C)[C@@H](C1)C[C@@H](OC(=O)CNC(=O)[C@@H](N)[C@@H](C)CC)[C@@H]1[C@@H]2C[C@H](OC(=O)CNC(=O)[C@@H](N)[C@@H](C)CC)[C@]2(C)[C@@H]([C@H](C)CCC(=O)OCc3ccccc3)CC[C@@H]12
MIC99 (Escherichia coli [1]): 8 µM (≈ 8.07 µg/mL) | MIC99 (Klebsiella pneumoniae): 16 µM (≈ 16.1 µg/mL) | MIC99 (Acinetobacter baumannii): 16 µM (≈ 16.1 µg/mL) | Activity (Erythrocyte): Toxic | Activity (A549): Toxic

SMILES: NC[C@@H]1O[C@H](O[C@H]2[C@@H](O)[C@H](O[C@@H]3[C@@H](O)[C@H](N)C[C@H](N)[C@H]3O[C@H]3O[C@H](CN)[C@@H](O)[C@H](O)[C@H]3N)O[C@@H]2CO)[C@H](N)[C@@H](O)[C@@H]1O
Activity (Escherichia coli [2]): inactive

SMILES: C[C@H](CCC(=O)OCc1ccccc1)[C@H]1CC[C@H]2[C@@H]3[C@H](OC(=O)CNC(=O)[C@@H](N)Cc4c[nH]c5ccccc45)C[C@@H]4C[C@H](OC(=O)CNC(=O)[C@@H](N)Cc5c[nH]c6ccccc56)CC[C@]4(C)[C@H]3C[C@H](OC(=O)CNC(=O)[C@@H](N)Cc3c[nH]c4ccccc34)[C@]12C.Cl.Cl.Cl
MIC99 (Escherichia coli [1]): inactive | Activity [3]: inactive | solubility [4]: Insoluble

The remaining lines, values ahead:

MIC99 (Escherichia coli [1]): 8 to 128 µM (≈ 8.51 to 136 µg/mL)
SMILES: CSCC[C@H](N)C(=O)NCC(=O)O[C@@H]1CC[C@@]2(C)[C@@H](C1)C[C@@H](OC(=O)CNC(=O)[C@@H](N)CCSC)[C@@H]1[C@@H]2C[C@H](OC(=O)CNC(=O)[C@@H](N)CCSC)[C@]2(C)[C@@H]([C@H](C)CCC(=O)OCc3ccccc3)CC[C@@H]12

MIC99 (Escherichia coli [1]): 8 to 128 µM (≈ 7.06 to 113 µg/mL)
SMILES: C[C@H](N)C(=O)NCC(=O)O[C@@H]1CC[C@@]2(C)[C@@H](C1)C[C@@H](OC(=O)CNC(=O)[C@H](C)N)[C@@H]1[C@@H]2C[C@H](OC(=O)CNC(=O)[C@H](C)N)[C@]2(C)[C@@H]([C@H](C)CCC(=O)OCc3ccccc3)CC[C@@H]12
